Here are results for 29 compounds from ChEMBL document CHEMBL1156810, “Synthesis and structure-activity relationships of azamacrocyclic C-X-C chemokine receptor 4 antagonists: analogues containing a single azamacrocyclic ring are potent inhibitors of T-cell tropic (X4) HIV-1 replication” (J Med Chem, 2010).

SMILES strings stand for the structures. pEC50: −log10 of the molar value.

One may read the pEC50 as the EC50 on a negative log10 scale, so that one unit is a factor of ten.

One data set concerns Human immunodeficiency virus 1. Put plainly: Antiviral activity against HIV1 3B infected in human MT4 cells assessed as inhibition of virus replication after 4 days by MTT assay. Type of data set: functional, organism-based. Conditions: Human immunodeficiency virus 1, 3B, MT4, 96 h.
For the compound `c1ccc(CNCc2ccc(CN3CCNCCCCCCc4cccc(n4)C3)cc2)nc1`, the pEC50 is 5.34.

Tested on in a further data set: not listed separately
Put plainly: Therapeutic index, ratio of CC50 for human MT4 cells to EC50 for HIV1 3B. The class given is cell-based.
Conditions: not given
The procedure, abridged:
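Selectivity index calculated as CC50 divided by EC50. Both come from parallel 5-day MTT viability assays in MT-4 cells, mock-infected or infected with HIV-1 IIIB at MOI 0.01.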
Take `c1ccc(CNCc2ccc(CN3CCCNCCNCCCNCC3)cc2)nc1`: the selectivity ratio is above 12000.

In the next data set the test system is Human immunodeficiency virus 1. Put plainly: Antiviral activity against HIV1 3B infected in human MT4 cells assessed as inhibition of virus replication after 5 days by MTT assay. Conditions: Human immunodeficiency virus 1, 3B, MT4, 120 h. For orientation: Tetrazolium dyes change colour on reduction, which living cells bring about.
On to `CN(Cc1ccc(CN2CCCNCCNCCCNCC2)cc1)Cc1ccccn1`, for which the pEC50 is 6.38.

For `c1ccc(CNCc2ccc(CN3CCNCCNCCc4cccc(n4)CC3)cc2)nc1`, the pEC50 is 7.20. The same measure, in the same setting: with `c1cncc(CNCc2ccc(CN3CCCNCCNCCCNCC3)cc2)c1` the figure was 5.07; with `c1ccc(CNCc2ccc(CN3CCCNCCNCCCNCC3)cc2)nc1`, 8.05; with `c1ccc(CNCc2ccc(CN3CCNCCNCCc4cccc(c4)CC3)cc2)nc1`, 4.85. For `c1ccc(CNCc2ccc(CC3CCNCCCCCCCNCC3)cc2)nc1`, the pEC50 is 5.66. Turning to `O=S1(=O)CCCNCCN(Cc2ccc(CNCc3ccccn3)cc2)CCNCCC1`, the pEC50 is 4.93.

For the compound `c1ccc(CNCc2ccc(CN3CCCNCCNCCCNCC3)cc2)cc1`, the pEC50 was 6.31. Regarding `FC1(F)CCCNCCN(Cc2ccc(CNCc3ccccn3)cc2)CCNCCC1`, the pEC50 is 6.04. As to `c1ccc(CNCc2ccc(CN3CCNCCc4cncc(c4)CCNCC3)cc2)nc1`, the pEC50 was 6.98.

As to `c1cc(CN2CCCNCCNCCCNCC2)ccc1CN1CCCNCCNCCCNCC1` [PLERIXAFOR], the pEC50 was 8.40. On to `[O-][S+]1CCCNCCN(Cc2ccc(CNCc3ccccn3)cc2)CCNCCC1`, for which the pEC50 is 6.31.

With `c1ccc(CNCc2ccc(CN3CCCCCCCNCCNCC3)cc2)nc1`, the pEC50 is 4.95. Still for that read-out and setting: then `O=C1CN(Cc2ccc(CNCc3ccccn3)cc2)CCc2cccc(n2)CCCCCN1`, with 3.90; and `c1ccc(CNCc2ccc(CC3CCNCCc4cccc(n4)CCNCC3)cc2)nc1`, with 6.66; and `c1ccc(CNCc2ccc(CN3CCNCCc4cccc(n4)CCNCC3)cc2)nc1`, with 9.00. For `c1ccc(CNCc2ccc(CC3CCNCCCOCCCNCC3)cc2)nc1`, the pEC50 was 6.37. With `Nc1ccc(CNCc2ccc(CN3CCCNCCNCCCNCC3)cc2)cc1`, the pEC50 was 6.14. On to `c1ccc(CNCc2ccc(CN3CCNCCCCCCCNCC3)cc2)nc1`, for which the pEC50 was 7.37. On to `c1ccc(CCNCc2ccc(CN3CCCNCCNCCCNCC3)cc2)nc1`, for which the pEC50 is 4.31.

Take `c1ccc(CNCc2ccc(CN3CCNCCCOCCCNCC3)cc2)nc1`: the pEC50 is 8.40. For the compound `c1ccc(CNCc2ccc(CN3CCNCCCSCCCNCC3)cc2)nc1`, the pEC50 is 7.89. With `Nc1ccccc1CNCc1ccc(CN2CCCNCCNCCCNCC2)cc1`, the pEC50 was 5.74. The same measure, in the same setting: with `c1cc(CNCc2ccc(CN3CCCNCCNCCCNCC3)cc2)ccn1` the figure was 5.00; with `c1ccc(CNCc2ccc(CN3CCNCCc4cccc(c4)CCNCC3)cc2)nc1`, 7.40. Take `Cc1cnc(CNCc2ccc(CN3CCCNCCNCCCNCC3)cc2)cn1`: the pEC50 was 5.72. For the compound `c1ccc(CNCc2ccc(CN3CCNCCCCCc4cccc(n4)CC3)cc2)nc1`, the pEC50 was 5.90.

`FC1CCCNCCN(Cc2ccc(CNCc3ccccn3)cc2)CCNCCC1`: the pEC50 is 5.91.
